Reference: ChEMBL document CHEMBL1143701, “O2-acetoxymethyl-protected diazeniumdiolate-based NSAIDs (NONO-NSAIDs): synthesis, nitric oxide release, and biological evaluation studies” (Bioorg Med Chem, 2007)

Assays:
Rattus norvegicus [1] = assay: Antiinflammatory activity against carrageenan-induced rat paw edema in orally dosed rat after 3 hrs; format: functional; details: po, read-out: ID50 (the source's name)
[2] = Effect on nitric oxide release in presence of porcine liver esterase per mole using sievers […]; format: functional
In short: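 Porcine liver esterase (10 μL of suspension in 3.2 M ammonium sulfate) in 3 mL phosphate buffer pH 8.0; 10 μL of 46 or 77 mM DMSO stock injected; NO carried by nitrogen purge to chemiluminescence analyzer, quantified against calibration curve; time to 100% theoretical NO read graphically.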

[3] = biological target: T1, Prostaglandin G/H synthase 1 (Ovis aries, UniProt P05979); assay: Inhibition of ovine COX1 by enzyme immuno assay
T1 sequence (P05979 whole entry): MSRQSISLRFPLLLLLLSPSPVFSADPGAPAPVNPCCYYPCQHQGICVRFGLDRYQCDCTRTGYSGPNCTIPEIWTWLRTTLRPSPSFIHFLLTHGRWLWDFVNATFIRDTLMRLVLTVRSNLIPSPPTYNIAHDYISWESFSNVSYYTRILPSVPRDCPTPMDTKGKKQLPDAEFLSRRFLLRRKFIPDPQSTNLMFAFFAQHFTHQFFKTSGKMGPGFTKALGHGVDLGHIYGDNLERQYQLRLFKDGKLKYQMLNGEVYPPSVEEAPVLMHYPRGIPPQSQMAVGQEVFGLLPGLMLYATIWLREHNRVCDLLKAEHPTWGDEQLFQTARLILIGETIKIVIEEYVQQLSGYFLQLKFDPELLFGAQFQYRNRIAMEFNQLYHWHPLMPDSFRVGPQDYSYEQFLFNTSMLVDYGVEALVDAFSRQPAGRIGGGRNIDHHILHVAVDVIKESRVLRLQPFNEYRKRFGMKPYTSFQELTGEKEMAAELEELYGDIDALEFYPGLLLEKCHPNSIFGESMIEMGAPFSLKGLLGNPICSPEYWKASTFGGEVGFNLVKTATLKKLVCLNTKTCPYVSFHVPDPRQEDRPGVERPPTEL

Rattus norvegicus [4] = assay: Gastric damage production in rat assessed as gastric ulcer index at 1.21 mmol/kg, po after 6 hrs; format: functional, Stomach
In short: (§1)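 Rats fasted 24 h (water allowed), given single oral dose suspended in 1.7 mL 1% methylcellulose; vehicle controls. Killed 6 h later by CO2; stomachs opened along greater curvature and ulcer lengths scored under magnifier. Ulcer index = total ulcer length (mm) summed over stomachs divided by animals (n = 4); mean ± SEM.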

[5] = Effect on nitric oxide release in pH 7.4 PBS buffer using sievers […]; format: functional
In short: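 Prodrug in DMSO (46 or 77 mM stock), 10 μL injected into 3 mL deoxygenated phosphate buffer pH 7.4 at 37 °C in sealed cell; NO swept by nitrogen purge to chemiluminescence analyzer calibrated with NO/He standards; mol NO/mol compound from integrated peak area; time to ~50% of theoretical NO read graphically.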

Rattus norvegicus [6] = assay: Gastric damage production in rat assessed as gastric ulcer index at 1.38 mmol/kg, po after 6 hrs; format: functional, Stomach; in short: as §1
Rattus norvegicus [7] = assay: Gastric damage production in rat assessed as gastric ulcer index at 0.08 mmol/kg, po after 6 hrs; format: functional, Stomach; in short: as §1

| SMILES | ED50 (Rattus norvegicus [1]) [µmol/kg] | Activity [2] [mol/mol] | IC50 [3] [µM] | Activity (Rattus norvegicus [4]) | Activity [5] [mol/mol] | Activity (Rattus norvegicus [6]) | Activity (Rattus norvegicus [7]) |
| --- | --- | --- | --- | --- | --- | --- | --- |
| COc1ccc2c(c1)c(CC(=O)O)c(C)n2C(=O)c1ccc(Cl)cc1 [INDOMETHACIN] | 11.7 | – | – | – | – | – | – |
| CC(=O)OCO/N=[N+](\[O-])N(C)CCOC(=O)C(C)c1ccc(CC(C)C)cc1 (configuration not stated) | 175 | 2 | > 100 | 0 | 1.1 | – | – |
| CC(=O)OCO/N=[N+](\[O-])N(C)CCOC(=O)c1ccccc1OC(C)=O | 553 | 2 | > 100 | – | 1 | 0.84 | – |
| CC(C)Cc1ccc(C(C)C(=O)O)cc1 (configuration not stated) [IBUPROFEN] | 327 | – | – | 45.8 | – | – | – |
| CC(=O)Oc1ccccc1C(=O)O [ASPIRIN] | 714 | – | – | – | – | 57.4 | – |
| COc1ccc2c(c1)c(CC(=O)OCCN(C)/[N+]([O-])=N/OCOC(C)=O)c(C)n2C(=O)c1ccc(Cl)cc1 | 20.3 | 2 | > 100 | – | 0.9 | – | 1.3 |
| CC(=O)OCO/N=[N+](\[O-])N(C)CCO | – | 2 | – | – | 1 | – | – |
